Experimental data: ChEMBL document CHEMBL1154198, “Chemical genetics of Plasmodium falciparum” (Nature, 2010)

How the values were obtained:
[1] = test system: Plasmodium falciparum; experiment: ST_JUDE: Cytotoxicity against Plasmodium falciparum D10 transfected with yeast DHOD; type: functional, organism-based
[2] = test system: Toxoplasma gondii; experiment: ST_JUDE: Growth inhibition of to Toxoplasma gondii, in human U-2OS cells, as measured by luciferase.; type: functional, organism-based; details: RH, U2OS
Procedure, shortened: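 T. gondii parasites engineered to express luciferase; drug sensitivity read by luminescence.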

[3] = test system: Plasmodium falciparum; experiment: ST_JUDE: Cytotoxicity against Plasmodium falciparum 3D7; type: functional, organism-based
Procedure, shortened: (§1)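 Asexual P. falciparum grown in human erythrocytes, exposed to compounds for 72 h, and growth read as the DNA quantity in treated versus control cultures. Dose-response run at 12 concentrations from 10 μM to 5 nM.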

[4] = test system: Plasmodium falciparum; experiment: ST_JUDE: Cytotoxicity against Plasmodium falciparum Dd2; type: functional, organism-based
[5] = test system: Plasmodium falciparum; experiment: ST_JUDE: Cytotoxicity against Plasmodium falciparum K1; type: functional, organism-based; procedure, shortened: as §1
[6] = ST_JUDE: Cytotoxicity using luciferase to measure ATP as an indicator of the viability of human epithelial embryonic kidney cells (HEK293); type: toxicity, cell-based
[7] = ST_JUDE: Cytotoxicity using luciferase to measure ATP as an indicator of the viability of human foreskin fibroblast cells (BJ); type: toxicity, cell-based
[8] = ST_JUDE: Cytotoxicity using luciferase to measure ATP as an indicator of the viability of human Burkitt''s lymphoma lymphoblast cells (Raji); type: toxicity, cell-based
[9] = ST_JUDE: Cytotoxicity using luciferase to measure ATP as an indicator of the viability of human epithelial hepatocellular carcinoma cells (HepG2); type: toxicity, cell-based
[10] = test system: Plasmodium falciparum; experiment: ST_JUDE: Cytotoxicity against Plasmodium falciparum V1/S; type: functional, organism-based
[11] = test system: Trypanosoma brucei; experiment: ST_JUDE: Cytotoxicity using luciferase to measure ATP as an indicator of the viability of Trypanosoma brucei; type: functional, organism-based
[12] = test system: Plasmodium falciparum; experiment: ST_JUDE: Cytotoxicity against Plasmodium falciparum W2; type: functional, organism-based
[13] = test system: Plasmodium falciparum; experiment: ST_JUDE: Plasmodium falciparum K1 EC50 (uM) as measured by SYBR green dye; type: functional, organism-based
[14] = test system: Plasmodium falciparum; experiment: ST_JUDE: Plasmodium falciparum 3D7 EC50 (uM) as measured by SYBR green dye; type: functional, organism-based
[15] = test system: Plasmodium falciparum; experiment: ST_JUDE: Cytotoxicity against Plasmodium falciparum SB-A6; type: functional, organism-based
[16] = test system: Leishmania major; experiment: ST_JUDE: Cytotoxicity using Alamar Blue to measure viability of Leishmania major; type: functional, organism-based
Procedure, shortened: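 L. major promastigotes; drug susceptibility read with Alamar Blue.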

| Compound | EC50 [1] | EC50 [2] | EC50 [3] | EC50 [4] | EC50 [5] | EC50 [6] | EC50 [7] | EC50 [8] | EC50 [9] | EC50 [10] | EC50 [11] | EC50 [12] | EC50 [13] | EC50 [14] | EC50 [15] | EC50 [16] |
| --- | --- | --- | --- | --- | --- | --- | --- | --- | --- | --- | --- | --- | --- | --- | --- | --- |
| Cn1c(=O)c2c(-c3ccc(C(C)(C)C)cc3)n(-c3cc(Cl)ccc3O)cc2n(C)c1=O | 982 nM | > 21.7 µM | > 10200 nM | 1270 nM | > 10200 nM | > 39.5 µM | > 39.5 µM | > 39.5 µM | > 39.5 µM | 988 nM | 6.75 µM | 780 nM | 1220 nM | 1140 nM | 976 nM | > 16.9 µM |
| Clc1ccc(Nc2nc(NCc3ccco3)c3ccccc3n2)cc1 | 1150 nM | > 25.4 µM | 1260 nM | 818 nM | 1830 nM | 31.2 µM | > 46.4 µM | > 46.4 µM | 24 µM | > 11900 nM | 9.21 µM | > 11900 nM | 1710 nM | 797 nM | 388 nM | 0.0006 µM |
| CC(=O)N(C1=C(N(C)C)C(=O)c2ccccc2C1=O)c1ccc(F)cc1 | 17.6 nM | 0.63 µM | 12.1 nM | 12.5 nM | 15.2 nM | 7.54 µM | 3.83 µM | 0.284 µM | 0.713 µM | 11.9 nM | 0.571 µM | 77.3 nM | 144 nM | 68.5 nM | 29.7 nM | > 13.7 µM |
| OC(CNC1CCCC1)Cn1c2ccccc2c2ccccc21 (centres undefined) | 2690 nM | > 22.2 µM | 1690 nM | 889 nM | 620 nM | 31.5 µM | 20.3 µM | > 40.6 µM | 14.8 µM | 813 nM | 3.41 µM | 879 nM | 163 nM | 1080 nM | 3170 nM | > 17.4 µM |
| CCOc1cc(C2CC(=O)NC3=C2C(=O)CC(c2cc(OC)ccc2OC)C3)ccc1O (centres undefined) | 1140 nM | > 22.4 µM | 1050 nM | 1380 nM | 1090 nM | > 40.9 µM | > 40.9 µM | > 40.9 µM | > 40.9 µM | 1660 nM | > 39.2 µM | 1980 nM | 1280 nM | 1070 nM | 1130 nM | > 17.5 µM |
| CCOC(=O)c1cccc(NC(=O)CC2C(=O)N(c3ccc(F)cc3)C(=O)N2CCC(C)C)c1 (centres undefined) | 950 nM | > 23.8 µM | 945 nM | 635 nM | > 11100 nM | > 43.4 µM | > 43.4 µM | > 43.4 µM | > 43.4 µM | 1070 nM | 11.8 µM | > 11100 nM | 1160 nM | 593 nM | 1060 nM | > 18.6 µM |
| COc1ccc(NC(=O)C2c3ccccc3C(=O)N(CC(C)C)C2c2cccs2)cc1 (centres undefined) | 329 nM | > 26.1 µM | 217 nM | 255 nM | 196 nM | > 47.7 µM | > 47.7 µM | > 47.7 µM | > 47.7 µM | 416 nM | 7.55 µM | > 12300 nM | 120 nM | 102 nM | 370 nM | > 20.4 µM |
| CCCO/C(O)=C1\C(C)=NC2=C(C(=O)CC(c3ccc(OC)cc3)C2)C1c1ccccc1F (centres undefined) | 419 nM | > 24.4 µM | 495 nM | 636 nM | 281 nM | > 44.6 µM | > 44.6 µM | > 44.6 µM | > 44.6 µM | 375 nM | 9.66 µM | 83.9 nM | 439 nM | 549 nM | 243 nM | > 19.1 µM |
| CCOc1ccc2nc(C)cc(Nc3ccc(Cl)cc3)c2c1 | 536 nM | > 21.7 µM | 1070 nM | 577 nM | 4080 nM | 21.2 µM | 8.78 µM | 19.8 µM | 7.26 µM | 2770 nM | 8.1 µM | 754 nM | 1340 nM | 444 nM | 296 nM | 0.379 µM |
| CCOC(=O)C1(Cc2cccc(C(F)(F)F)c2)CCN(Cc2ccccc2O)CC1 | 743 nM | > 22.6 µM | 1330 nM | 345 nM | 368 nM | > 41.3 µM | > 41.3 µM | > 41.3 µM | > 41.3 µM | 486 nM | 11.7 µM | 726 nM | 57.6 nM | 389 nM | 858 nM | > 17.7 µM |
| COc1ccccc1/N=C1\C=C(NS(=O)(=O)c2ccc(C(C)C)cc2)c2ccccc2C1=O | 343 nM | > 18.9 µM | 450 nM | 627 nM | 290 nM | > 34.5 µM | > 34.5 µM | > 34.5 µM | > 34.5 µM | 280 nM | 1.79 µM | > 8870 nM | 132 nM | 598 nM | 190 nM | > 14.8 µM |
| CC(C)(C)C(=O)N1CCN(c2ccc([N+](=O)[O-])c(NC3CC3)c2)CC1 | 1360 nM | > 23.8 µM | 1240 nM | 1050 nM | 1070 nM | > 43.4 µM | > 43.4 µM | > 43.4 µM | > 43.4 µM | 1150 nM | 21.3 µM | 480 nM | 642 nM | 670 nM | 1240 nM | > 18.6 µM |
| CCCO/C(O)=C1\C(C)=NC2=C(C(=O)CC(c3ccc(OC)c(OC)c3)C2)C1c1ccccc1F (centres undefined) | 40.5 nM | > 22.5 µM | 111 nM | 89.4 nM | 82.5 nM | 35.9 µM | 0.0018 µM | > 41.1 µM | > 41.1 µM | 106 nM | 6.57 µM | 63.9 nM | 51.7 nM | 50 nM | 36.3 nM | > 17.6 µM |
| CCOc1cc(C2CC(=O)NC3=C2C(=O)CC(c2ccccc2Cl)C3)cc(Cl)c1O (centres undefined) | 1210 nM | > 23.7 µM | 890 nM | 1020 nM | 916 nM | > 43.2 µM | > 43.2 µM | > 43.2 µM | > 43.2 µM | 1080 nM | 19.7 µM | 860 nM | 212 nM | 500 nM | 1150 nM | > 18.5 µM |
| CO/C(O)=C1\C(C)=NC2=C(C(=O)CC(c3ccc(OC)c(OC)c3)C2)C1c1ccc(F)cc1 (centres undefined) | 182 nM | > 25.3 µM | 236 nM | 456 nM | 272 nM | > 46.3 µM | > 46.3 µM | > 46.3 µM | > 46.3 µM | 409 nM | 25.2 µM | 208 nM | 108 nM | 122 nM | 178 nM | > 19.8 µM |
| CCO/C(O)=C1\C(C)=NC2=C(C(=O)CC(c3ccc(OC)c(OC)c3)C2)C1c1cccc(C)c1 (centres undefined) | 1360 nM | > 22.3 µM | 1100 nM | 2080 nM | 950 nM | > 40.6 µM | > 40.6 µM | > 40.6 µM | > 40.6 µM | 1180 nM | > 39 µM | 816 nM | 633 nM | 1020 nM | 602 nM | > 17.4 µM |
| CCCN(C(=O)C(=O)Nc1ccc2nc3n(c(=O)c2c1)CCCCC3)c1ccc(OCC)cc1 | 220 nM | > 25.9 µM | 490 nM | 700 nM | 326 nM | > 47.3 µM | > 47.3 µM | > 47.3 µM | > 47.3 µM | 215 nM | > 45.3 µM | 334 nM | 289 nM | 673 nM | 346 nM | > 20.2 µM |
| Cc1ccc(C)c(N2CCN(Cc3cc(Br)ccc3O)CC2)c1 | 579 nM | > 19.5 µM | 532 nM | 427 nM | 206 nM | > 35.6 µM | > 35.6 µM | > 35.6 µM | > 35.6 µM | 297 nM | 28.3 µM | 571 nM | 178 nM | 395 nM | 716 nM | > 15.3 µM |
| CCOC(=O)C1=C(C)N=c2s/c(=C\c3cc(Cl)ccc3O)c(=O)n2C1c1ccc(N(C)C)cc1 (centres undefined) | > 4680 nM | > 9.98 µM | > 4680 nM | 1820 nM | 446 nM | > 18.2 µM | > 18.2 µM | > 18.2 µM | > 18.2 µM | 235 nM | 6.2 µM | > 4680 nM | 1000 nM | > 15000 nM | 2690 nM | > 7.8 µM |
